Data set [1] relates to Trypanosoma brucei brucei. The experiment in a line: Trypanocidal activity against Trypanosoma brucei brucei 221a assessed as parasite growth inhibition measured after 24 hrs by resazurin dye based microplate reader analysis. The format is functional. A digest of the protocol:
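Seeded at 1 × 10^4 mL-1 (T. b. brucei) or 5 × 10^4 mL-1 (HL-60) in Baltz medium with 16.7 % bovine serum and 0.9 % DMSO. Test compounds given as tenfold dilutions from 100 μM to 1 nM. Incubated at 37 °C, 5 % CO2. Resazurin added after 24 h, then a further 48 h. Absorbance read at 570/630 nm. GI50 obtained by linear interpolation; mean ± SD of three independent experiments.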
For orientation: Alamar Blue is a resazurin reagent that responds to reducing activity.

Data set [2] in a line: Selectivity index, ratio of GI50 for human HL-60 cells to GI50 for Trypanosoma brucei brucei 221a. The format is toxicity. The following applies: HL-60 cells versus Trypanosoma brucei brucei 221a, read-out: RatioGI50. A digest of the protocol:
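Ratio of GI50 for HL-60 to GI50 for T. b. brucei, both from the resazurin growth assay.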

A further data set concerns Plasmodium berghei. The data set is described as follows: Antiplasmodial activity against luciferase-expressing Plasmodium berghei infected in human Huh-7 cells assessed as reduction in parasitic load pretreated for 1 hr with cells followed by parasite infection and measured 48 hrs post infection by firefly luciferase assay. The format is functional, organism-based. The following applies: Plasmodium berghei, Huh-7. Summed up: (§1)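 Huh7 hepatoma cells in RPMI-1640 with 10 % FCS, seeded at 1 × 10^4 per well and left overnight. Seven compound concentrations, serially diluted from 10 mM DMSO stocks, applied 1 h before infection; DMSO vehicle control. PbGFP-Luciferase sporozoites from An. stephensi salivary glands added 1:1, plates spun 1800 × g for 5 min. Confluency by AlamarBlue at 46 hpi; parasite load by firefly luciferase at 48 hpi. IC50 from nonlinear regression.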

The next data set relates to Huh-7. The experiment in a line: Cytotoxicity against human Huh-7 cells infected with luciferase-expressing Plasmodium berghei assessed as effect on cell confluency pretreated for 1 hr followed by parasite infection and measured 46 hrs post infection by alamar blue staining based analysis. The format is toxicity. The following applies: huh-7, 47 h. Summed up:
as §1

Some results are limits rather than exact numbers.

On to `CC[C@H](C)[C@H]1O[C@]2(CC[C@@H]1C)C[C@@H]1C[C@@H](C/C=C(\C)[C@H](NC(=O)c3ccc(OC)c(O)c3)[C@@H](C)/C=C/C=C3\CO[C@@H]4[C@H](O)C(C)=C[C@@H](C(=O)O1)[C@]34O)O2`, for which the GI50 – broadly, the concentration at which growth is held to half of that of the control – in data set [1] was determined as 3.9 µM. The selectivity ratio in data set [2] is 8.2.

In the case of `CC[C@H](C)[C@H]1O[C@]2(CC[C@@H]1C)C[C@@H]1C[C@@H](C/C=C(\C)[C@H](NC(=O)CCl)[C@@H](C)/C=C/C=C3\CO[C@@H]4[C@H](O)[C@](C)(O)C=C(C(=O)O1)[C@]34O)O2`, in data set [1], the GI50 is 0.064 µM. The selectivity ratio in data set [2] was determined as 67.2.

Turning to `CC[C@H](C)[C@H]1O[C@]2(CC[C@@H]1C)C[C@@H]1C[C@@H](C/C=C(\C)[C@@H](O)[C@@H](C)/C=C/C=C3\CO[C@@H]4[C@H](O)C(C)=C[C@@H](C(=O)O1)[C@]34O)O2` [IVM AGLYCONE], the IC50 (commonly the midpoint of a concentration-inhibition curve) in the data set on Plasmodium berghei amounted to 5.45 µM. In addition, the GI50 in data set [1] came to 6.1 µM. Further, the Activity entry in the data set with Huh-7 is “Non-Toxic”. The selectivity ratio in data set [2] amounted to 5.8.

`CC[C@H](C)[C@H]1O[C@]2(CC[C@@H]1C)C[C@@H]1C[C@@H](C/C=C(\C)[C@H](NC(=O)C34CC5CC(CC(C5)C3)C4)[C@@H](C)/C=C/C=C3\CO[C@@H]4[C@H](O)[C@](C)(O)C=C(C(=O)O1)[C@]34O)O2`: in data set [1], the GI50 came to 3 µM. Further, the selectivity ratio in data set [2] was 10.3.

`CCC(=O)N[C@H]1/C(C)=C/C[C@@H]2C[C@@H](C[C@]3(CC[C@H](C)[C@@H]([C@@H](C)CC)O3)O2)OC(=O)C2=C[C@@](C)(O)[C@@H](O)[C@H]3OC/C(=C\C=C\[C@@H]1C)[C@@]23O`: in data set [1], the GI50 stood at 8.1 µM. In addition, the selectivity ratio in data set [2] amounted to 4.3.

As to `CC[C@H](C)[C@H]1O[C@]2(CC[C@@H]1C)C[C@@H]1C[C@@H](C/C=C(\C)[C@H](NC(=O)COC)[C@@H](C)/C=C/C=C3\CO[C@@H]4[C@H](O)[C@](C)(O)C=C(C(=O)O1)[C@]34O)O2`, the GI50 in data set [1] worked out at 18.2 µM. The selectivity ratio in data set [2] is 1.8.

With `CC[C@H](C)[C@H]1O[C@]2(CC[C@@H]1C)C[C@@H]1C[C@@H](C/C=C(\C)[C@H](NC(=O)c3ccco3)[C@@H](C)/C=C/C=C3\CO[C@@H]4[C@H](O)[C@](C)(O)C=C(C(=O)O1)[C@]34O)O2`, the GI50 in data set [1] was determined as 4.7 µM. Also, in data set [2], the selectivity ratio stood at 7.

For the molecule `CC[C@H](C)[C@H]1O[C@]2(CC[C@@H]1C)C[C@@H]1C[C@@H](C/C=C(\C)[C@H](NC(=O)COC)[C@@H](C)/C=C/C=C3\CO[C@@H]4[C@H](O)C(C)=C[C@@H](C(=O)O1)[C@]34O)O2`, the GI50 in data set [1] was 14.4 µM. For the same molecule, the selectivity ratio in data set [2] was found to be 2.3.

Take `CC[n+]1c(-c2ccccc2)c2cc(N)ccc2c2ccc(N)cc21` [HOMIDIUM BROMIDE]: the GI50 in data set [1] was found to be 0.086 µM. For the same molecule, the selectivity ratio in data set [2] came to 67.4.

Regarding `Cc1ccc(C(=O)Nc2ccc(S(=O)(=O)O)c3cc(S(=O)(=O)O)cc(S(=O)(=O)O)c23)cc1NC(=O)c1cccc(NC(=O)Nc2cccc(C(=O)Nc3cc(C(=O)Nc4ccc(S(=O)(=O)O)c5cc(S(=O)(=O)O)cc(S(=O)(=O)O)c45)ccc3C)c2)c1` [SURAMIN], in data set [1], the GI50 amounted to 0.036 µM. The selectivity ratio in data set [2] was more than 2780.

Regarding IVERMECTIN, the GI50 in data set [1] was 14.6 µM.

On to `CC[C@H](C)[C@H]1O[C@]2(CC[C@@H]1C)C[C@@H]1C[C@@H](C/C=C(\C)[C@H](NC(=O)c3ccc(OC)c(OC)c3)[C@@H](C)/C=C/C=C3\CO[C@@H]4[C@H](O)C(C)=C[C@@H](C(=O)O1)[C@]34O)O2`, for which the GI50 in data set [1] worked out at 5.8 µM. Besides, in data set [2], the selectivity ratio is 5.6.

Take `CC[C@H](C)[C@H]1O[C@]2(CC[C@@H]1C)C[C@@H]1C[C@@H](C/C=C(\C)[C@H](NC(=O)c3ccco3)[C@@H](C)/C=C/C=C3\CO[C@@H]4[C@H](O)C(C)=C[C@@H](C(=O)O1)[C@]34O)O2`: in data set [1], the GI50 amounted to 10.2 µM. In addition, the selectivity ratio in data set [2] came out at 3.1.

Consider `CC[C@H](C)[C@H]1O[C@]2(CC[C@@H]1C)C[C@@H]1C[C@@H](C/C=C(\C)[C@@H](O[C@H]3C[C@H](OC)[C@@H](O[C@H]4C[C@H](OC)[C@@H](O)[C@H](C)O4)[C@H](C)O3)[C@@H](C)/C=C/C=C3\CO[C@@H]4[C@H](O)[C@](C)(O)C=C(C(=O)O1)[C@]34O)O2`, for which, in the data set on Plasmodium berghei, the IC50 is 4.72 µM. Also, the 50% growth inhibitory concentration (GI50) in data set [1] came out at 20 µM. Moreover, the Activity result in the data set on Huh-7 was “Non-Toxic”. In data set [2], the selectivity ratio worked out at 1.6.

With `CC[C@H](C)[C@H]1O[C@]2(CC[C@@H]1C)C[C@@H]1C[C@@H](C/C=C(\C)[C@H](NC(=O)C(C)C)[C@@H](C)/C=C/C=C3\CO[C@@H]4[C@H](O)C(C)=C[C@@H](C(=O)O1)[C@]34O)O2`, the GI50 in data set [1] was 10.2 µM. In addition, the selectivity ratio in data set [2] worked out at 3.3.

On to `CC[C@H](C)[C@H]1O[C@]2(CC[C@@H]1C)C[C@@H]1C[C@@H](C/C=C(\C)[C@@H](O)[C@@H](C)/C=C/C=C3\CO[C@@H]4[C@H](O)[C@](C)(O)C=C(C(=O)O1)[C@]34O)O2`, for which the IC50 with Plasmodium berghei is 2.85 µM. Besides, the GI50 in data set [1] turned out to be 12.1 µM. The Activity entry with Huh-7 is “Non-Toxic”. The selectivity ratio in data set [2] amounted to 2.6.

As to `CC[C@H](C)[C@H]1O[C@]2(CC[C@@H]1C)C[C@@H]1C[C@@H](C/C=C(\C)[C@H](NC(=O)CCl)[C@@H](C)/C=C/C=C3\CO[C@@H]4[C@H](O)C(C)=C[C@@H](C(=O)O1)[C@]34O)O2`, in data set [1], the GI50 stood at 0.063 µM. Moreover, the selectivity ratio in data set [2] was found to be 47.6.

Turning to `CC[C@H](C)[C@H]1O[C@]2(CC[C@@H]1C)C[C@@H]1C[C@@H](C/C=C(\C)[C@H](NC(=O)c3ccccc3)[C@@H](C)/C=C/C=C3\CO[C@@H]4[C@H](O)C(C)=C[C@@H](C(=O)O1)[C@]34O)O2`, the GI50 in data set [1] is 8.6 µM. In addition, in data set [2], the selectivity ratio turned out to be 3.6.

`CC[C@H](C)[C@H]1O[C@]2(CC[C@@H]1C)C[C@@H]1C[C@@H](C/C=C(\C)[C@H](NC(=O)c3ccccc3)[C@@H](C)/C=C/C=C3\CO[C@@H]4[C@H](O)[C@](C)(O)C=C(C(=O)O1)[C@]34O)O2`: the GI50 in data set [1] was 4.3 µM. Besides, the selectivity ratio in data set [2] came to 7.

With `CC[C@H](C)[C@H]1O[C@]2(CC[C@@H]1C)C[C@@H]1C[C@@H](C/C=C(\C)[C@H](NC(=O)C(C)C)[C@@H](C)/C=C/C=C3\CO[C@@H]4[C@H](O)[C@](C)(O)C=C(C(=O)O1)[C@]34O)O2`, in data set [1], the GI50 is 6.6 µM. Moreover, the selectivity ratio in data set [2] turned out to be 5.1.

Turning to `CC[C@H](C)[C@H]1O[C@]2(CC[C@@H]1C)C[C@@H]1C[C@@H](C/C=C(\C)[C@H](NC(=O)c3ccc(OC)c(O)c3)[C@@H](C)/C=C/C=C3\CO[C@@H]4[C@H](O)[C@](C)(O)C=C(C(=O)O1)[C@]34O)O2`, the GI50 in data set [1] turned out to be 4.1 µM. For the same molecule, the selectivity ratio in data set [2] stood at 8.

`CC[C@H](C)[C@H]1O[C@]2(CC[C@@H]1C)C[C@@H]1C[C@@H](C/C=C(\C)[C@H](NC(=O)C34CC5CC(CC(C5)C3)C4)[C@@H](C)/C=C/C=C3\CO[C@@H]4[C@H](O)C(C)=C[C@@H](C(=O)O1)[C@]34O)O2`: the GI50 in data set [1] turned out to be 19.1 µM. In addition, the selectivity ratio in data set [2] was 1.6.

For `CC[C@H](C)[C@H]1O[C@]2(CC[C@@H]1C)C[C@@H]1C[C@@H](C/C=C(\C)[C@H](NC(=O)c3ccc(OC)c(OC)c3)[C@@H](C)/C=C/C=C3\CO[C@@H]4[C@H](O)[C@](C)(O)C=C(C(=O)O1)[C@]34O)O2`, in data set [1], the GI50 was 5 µM. Also, the selectivity ratio in data set [2] was 6.4.

As for `CC[C@H](C)[C@H]1O[C@]2(CC[C@@H]1C)C[C@@H]1C[C@@H](C/C=C(\C)[C@H](NC(C)=O)[C@@H](C)/C=C/C=C3\CO[C@@H]4[C@H](O)[C@](C)(O)C=C(C(=O)O1)[C@]34O)O2`, in the data set with Plasmodium berghei, the half-maximal inhibitory concentration (IC50) is 0.379 µM. In addition, the GI50 in data set [1] worked out at 7.5 µM. In addition, the Activity entry in the data set on Huh-7 is reported as “Non-Toxic”. The selectivity ratio in data set [2] is 4.5.

For `CCCCCCCCCC(=O)N[C@H]1/C(C)=C/C[C@@H]2C[C@@H](C[C@]3(CC[C@H](C)[C@@H]([C@@H](C)CC)O3)O2)OC(=O)C2=C[C@@](C)(O)[C@@H](O)[C@H]3OC/C(=C\C=C\[C@@H]1C)[C@@]23O`, the GI50 in data set [1] came out at 4.1 µM. In addition, the selectivity ratio in data set [2] is 7.8.

`CCCCCCCCCC(=O)N[C@H]1/C(C)=C/C[C@@H]2C[C@@H](C[C@]3(CC[C@H](C)[C@@H]([C@@H](C)CC)O3)O2)OC(=O)[C@@H]2C=C(C)[C@@H](O)[C@H]3OC/C(=C\C=C\[C@@H]1C)[C@]32O`: in data set [1], the GI50 was determined as 9.3 µM. Besides, in data set [2], the selectivity ratio is 3.2.

As for `CCC(=O)N[C@H]1/C(C)=C/C[C@@H]2C[C@@H](C[C@]3(CC[C@H](C)[C@@H]([C@@H](C)CC)O3)O2)OC(=O)[C@@H]2C=C(C)[C@@H](O)[C@H]3OC/C(=C\C=C\[C@@H]1C)[C@]32O`, the GI50 in data set [1] came out at 7.4 µM. For the same molecule, the selectivity ratio in data set [2] stood at 4.3.

For the molecule `CC[C@H](C)[C@H]1O[C@]2(CC[C@@H]1C)C[C@@H]1C[C@@H](C/C=C(\C)[C@H](NC(C)=O)[C@@H](C)/C=C/C=C3\CO[C@@H]4[C@H](O)C(C)=C[C@@H](C(=O)O1)[C@]34O)O2`, the IC50 with Plasmodium berghei is 1.52 µM. In addition, the GI50 in data set [1] is 5.5 µM. In addition, the Activity result in the data set on Huh-7 is recorded as “Non-Toxic”. In addition, the selectivity ratio in data set [2] is 5.8.

These data come from ChEMBL document CHEMBL5537124, “Unexpected rearrangement of ivermectin in the synthesis of new derivatives with trypanocidal and antiplasmodial activities” (Eur J Med Chem, 2024).
